Results: ChEMBL document CHEMBL5537199, “Discovery and SAR Study of Boronic Acid-Based Selective PDE3B Inhibitors from a Novel DNA-Encoded Library” (J Med Chem, 2024)

How the values were obtained:
[1] = biological target: cGMP-inhibited 3',5'-cyclic phosphodiesterase 3B (Homo sapiens, UniProt Q13370); experiment: Inhibition of full-length PDE3B (M1 to E1112 residues) (unknown origin) using FAM-cAMP as substrate incubated for 120 mins by TR-FRET IMAP assay
Method in brief: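 Buffer 50 mM Tris-HCl pH 7.5, 8.3 mM MgCl2, 1.7 mM EGTA, 0.05% BSA. Compounds run as a concentration curve with a top final concentration of 100 μM. DMSO and 10 μM trequinsin served as controls. Terbium TR-FRET ratio read at 520:490 nm.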

[2] = Selectivity ratio of inhibition for PDE3A (M1 to Q1141 residues) (unknown origin) by RF-MS assay to inhibition for PDE3B (M1 to E1112 residues) (unknown origin) by RF-MS assay
[3] = biological target: cGMP-inhibited 3',5'-cyclic phosphodiesterase 3A (Homo sapiens, UniProt Q14432); experiment: Inhibition of PDE3A (M1 to Q1141 residues) (unknown origin) using FAM-cAMP as substrate incubated for 45 mins by TR-FRET IMAP assay
Chain of cGMP-inhibited 3',5'-cyclic phosphodiesterase 3A (Q14432 whole entry, the tested form may be a part): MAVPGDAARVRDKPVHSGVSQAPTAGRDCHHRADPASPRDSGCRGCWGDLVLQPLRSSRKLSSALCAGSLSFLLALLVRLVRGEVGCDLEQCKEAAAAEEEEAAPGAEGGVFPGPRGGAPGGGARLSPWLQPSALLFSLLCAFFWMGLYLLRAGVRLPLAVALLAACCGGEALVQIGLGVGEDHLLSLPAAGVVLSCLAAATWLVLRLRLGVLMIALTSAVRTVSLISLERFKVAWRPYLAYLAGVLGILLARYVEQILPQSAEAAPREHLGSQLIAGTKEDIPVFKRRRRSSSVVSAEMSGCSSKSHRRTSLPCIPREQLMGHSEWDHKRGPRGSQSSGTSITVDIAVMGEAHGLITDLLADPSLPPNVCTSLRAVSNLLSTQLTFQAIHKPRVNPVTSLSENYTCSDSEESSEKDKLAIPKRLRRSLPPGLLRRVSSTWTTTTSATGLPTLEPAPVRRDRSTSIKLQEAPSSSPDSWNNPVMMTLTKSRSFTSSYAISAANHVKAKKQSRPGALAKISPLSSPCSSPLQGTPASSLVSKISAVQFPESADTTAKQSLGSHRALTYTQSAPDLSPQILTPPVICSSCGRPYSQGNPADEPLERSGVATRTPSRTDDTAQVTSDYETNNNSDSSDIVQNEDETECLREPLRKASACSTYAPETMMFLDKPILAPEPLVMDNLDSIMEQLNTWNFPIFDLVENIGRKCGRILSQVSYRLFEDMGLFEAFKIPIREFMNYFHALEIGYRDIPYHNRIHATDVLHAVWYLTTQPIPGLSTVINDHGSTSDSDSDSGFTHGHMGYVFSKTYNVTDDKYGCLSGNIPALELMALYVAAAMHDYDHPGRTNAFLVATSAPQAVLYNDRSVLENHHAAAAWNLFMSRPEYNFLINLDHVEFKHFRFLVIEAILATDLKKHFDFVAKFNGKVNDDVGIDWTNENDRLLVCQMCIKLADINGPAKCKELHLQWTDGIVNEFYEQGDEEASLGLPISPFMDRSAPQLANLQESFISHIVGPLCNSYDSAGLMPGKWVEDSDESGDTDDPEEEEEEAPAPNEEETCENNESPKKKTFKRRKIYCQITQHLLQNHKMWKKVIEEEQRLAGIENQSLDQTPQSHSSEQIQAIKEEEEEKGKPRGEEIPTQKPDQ
Method in brief: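 Full-length PDE3A at 1.6 nM with 50 nM FAM-cAMP, 45 min reaction. Buffer 50 mM Tris-HCl pH 7.5, 8.3 mM MgCl2, 1.7 mM EGTA, 0.05% BSA. Compounds run as a concentration curve with a top final concentration of 100 μM. DMSO and 10 μM trequinsin served as controls. TR-FRET read at Ex 337 nm, Em 520/490 nm.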

[4] = Selectivity ratio of inhibition for PDE3A (M1 to Q1141 residues) (unknown origin) by IMAP assay to inhibition for PDE3B (M1 to E1112 residues) (unknown origin) by IMAP assay

Chain of cGMP-inhibited 3',5'-cyclic phosphodiesterase 3B (Q13370 whole entry, the tested form may be a part): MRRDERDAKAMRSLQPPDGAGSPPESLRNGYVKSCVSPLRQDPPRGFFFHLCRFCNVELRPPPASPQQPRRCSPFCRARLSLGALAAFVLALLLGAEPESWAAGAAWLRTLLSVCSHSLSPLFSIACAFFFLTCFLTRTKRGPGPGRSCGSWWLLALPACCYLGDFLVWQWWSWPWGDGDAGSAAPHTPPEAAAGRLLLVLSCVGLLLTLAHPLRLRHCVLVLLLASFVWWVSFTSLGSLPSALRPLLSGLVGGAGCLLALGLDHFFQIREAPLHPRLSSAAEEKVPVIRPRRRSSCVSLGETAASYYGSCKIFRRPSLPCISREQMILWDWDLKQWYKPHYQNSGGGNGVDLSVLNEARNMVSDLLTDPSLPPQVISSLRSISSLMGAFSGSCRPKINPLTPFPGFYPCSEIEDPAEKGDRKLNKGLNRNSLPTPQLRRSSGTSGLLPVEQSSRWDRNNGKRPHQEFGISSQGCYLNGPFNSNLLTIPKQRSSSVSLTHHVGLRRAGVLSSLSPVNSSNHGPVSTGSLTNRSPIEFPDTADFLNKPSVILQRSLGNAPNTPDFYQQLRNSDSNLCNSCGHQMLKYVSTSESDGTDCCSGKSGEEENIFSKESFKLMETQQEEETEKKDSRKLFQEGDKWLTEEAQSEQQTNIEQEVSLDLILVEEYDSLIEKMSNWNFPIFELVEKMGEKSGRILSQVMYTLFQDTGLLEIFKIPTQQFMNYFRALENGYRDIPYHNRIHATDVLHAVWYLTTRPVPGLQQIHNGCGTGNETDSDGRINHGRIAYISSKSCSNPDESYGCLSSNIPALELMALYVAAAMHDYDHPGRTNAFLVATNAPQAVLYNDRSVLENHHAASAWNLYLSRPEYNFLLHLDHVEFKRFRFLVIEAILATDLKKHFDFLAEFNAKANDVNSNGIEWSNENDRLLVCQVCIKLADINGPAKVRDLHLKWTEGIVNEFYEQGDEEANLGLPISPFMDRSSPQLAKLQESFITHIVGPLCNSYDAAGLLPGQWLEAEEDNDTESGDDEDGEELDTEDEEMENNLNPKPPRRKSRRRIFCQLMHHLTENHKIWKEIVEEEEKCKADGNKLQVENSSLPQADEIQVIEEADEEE

COc1ccc2c(OC)cc(C(=O)Nc3cc(B(O)O)cc(C(=O)N4CC(OC5CC5)C4)c3)nc2c1
IC50 [1]: 200 nM | Selectivity ratio [2]: 75 | IC50 [3]: 3160 nM | Selectivity ratio [4]: 17

COc1ccc2c(OC)cc(C(=O)Nc3cc(B(O)O)cc(C(=O)N[C@H](C(N)=O)C(C)C)c3)nc2c1
IC50 [1]: 316 nM | Selectivity ratio [2]: 30 | IC50 [3]: 5010 nM | Selectivity ratio [4]: 15

CNC(=O)[C@@H](NC(=O)c1cc(NC(=O)c2cc3ccccc3cn2)cc(B(O)O)c1)C1CCCCC1
IC50 [1]: 3160 nM | Selectivity ratio [2]: 2 | IC50 [3]: 3160 nM | Selectivity ratio [4]: 1

CNC(=O)[C@@H](NC(=O)c1cc(NC(=O)c2ccc3cccnc3n2)cc(B(O)O)c1)C1CCCCC1
IC50 [1]: 631 nM | Selectivity ratio [2]: 1 | IC50 [3]: 501 nM | Selectivity ratio [4]: 0.7

CNC(=O)[C@@H](NC(=O)c1cc(NC(=O)c2cc(C)c3c(=O)[nH]c(=O)[nH]c3n2)cc(B(O)O)c1)C1CCCCC1
IC50 [1]: 20000 nM | Selectivity ratio [2]: 1.2 | IC50 [3]: 15800 nM | Selectivity ratio [4]: 0.8

CNC(=O)[C@@H](NC(=O)c1cc(NC(=O)c2cc(OC)c3ccccc3n2)cc(B(O)O)c1)C1CCCCC1
IC50 [1]: 158 nM | Selectivity ratio [2]: 2.3 | IC50 [3]: 251 nM | Selectivity ratio [4]: 1.6

CNC(=O)[C@H](NC(=O)c1cc(NC(=O)c2nc(C)ncc2OC)cc(B(O)O)c1)C1CCCCC1
IC50 [1]: 31600 nM | Selectivity ratio [2]: 0.8 | IC50 [3]: 31600 nM | Selectivity ratio [4]: 0.8

CCNC(=O)N1CCCCC(NC(=O)c2cc(NC(=O)c3cc(C)cc(C)c3OC)cc(B(O)O)c2)C1 (stereo not given)
IC50 [1]: 200 nM | Selectivity ratio [2]: 3.8 | IC50 [3]: 501 nM | Selectivity ratio [4]: 2.6

CNC(=O)[C@H](NC(=O)c1cc(NC(=O)c2cc(Cl)cc3c2OCC(=O)N3)cc(B(O)O)c1)C1CCCCC1
IC50 [1]: 1580 nM | Selectivity ratio [2]: 7 | IC50 [3]: 6310 nM | Selectivity ratio [4]: 3.3

COc1ccc2c(OC)cc(C(=O)Nc3cc(B(O)O)cc(C(=O)N(C)C)c3)nc2c1
IC50 [1]: 2000 nM | Selectivity ratio [2]: 63 | IC50 [3]: 50100 nM | Selectivity ratio [4]: 23

CNC(=O)[C@@H](NC(=O)c1cc(NC(=O)c2cc(OC)c3cc(OC)ccc3n2)cc(B(O)O)c1)C1CCCCC1
IC50 [1]: 1000 nM | Selectivity ratio [2]: 0.9 | IC50 [3]: 794 nM | Selectivity ratio [4]: 0.8

CNC(=O)[C@@H](NC(=O)c1cc(NC(=O)c2cc(C)cc(C)c2OC)cc(B(O)O)c1)C1CCCCC1
IC50 [1]: 316 nM | Selectivity ratio [2]: 6.3 | IC50 [3]: 1000 nM | Selectivity ratio [4]: 3.4

CNC(=O)[C@@H](NC(=O)c1cc(NC(=O)c2ccc3ncccc3n2)cc(B(O)O)c1)C1CCCCC1
IC50 [1]: 200 nM | Selectivity ratio [2]: 0.6 | IC50 [3]: 126 nM | Selectivity ratio [4]: 0.7

COc1ccc2c(OC)cc(C(=O)Nc3cc(B(O)O)cc(C(=O)N4CCCC4)c3)nc2c1
IC50 [1]: 794 nM | Selectivity ratio [2]: 46 | IC50 [3]: 31600 nM | Selectivity ratio [4]: 46

COc1ccc2c(OC)cc(C(=O)Nc3cc(B(O)O)cc(C(=O)N[C@@H](C(N)=O)C(C)C)c3)nc2c1
IC50 [1]: 2000 nM | Selectivity ratio [2]: 16 | IC50 [3]: 15800 nM | Selectivity ratio [4]: 8.5

CNC(=O)[C@H](NC(=O)c1cc(NC(=O)c2cc(OC)c3ccc(OC)cc3n2)cc(B(O)O)c1)C1CCCCC1
IC50 [1]: 316 nM | Selectivity ratio [2]: 78 | IC50 [3]: 10000 nM | Selectivity ratio [4]: 37

CNC(=O)[C@H](NC(=O)c1cc(NC(=O)C(C)Oc2c(C)cccc2C)cc(B(O)O)c1)C1CCCCC1 (stereo not given in full)
IC50 [1]: 25100 nM | Selectivity ratio [2]: 4.7 | IC50 [3]: 79400 nM | Selectivity ratio [4]: 3.3

CNC(=O)[C@@H](NC(=O)c1cc(NC(=O)c2cnc3ccccc3c2)cc(B(O)O)c1)C1CCCCC1
IC50 [1]: 20000 nM | Selectivity ratio [2]: 0.9 | IC50 [3]: 12600 nM | Selectivity ratio [4]: 0.7

COc1ccc2c(OC)cc(C(=O)N(C)c3cc(B(O)O)cc(C(=O)NC(C)C)c3)nc2c1
IC50 [1]: > 100000 nM | IC50 [3]: > 100000 nM

CNC(=O)[C@@H](NC(=O)c1cc(NC(=O)c2ccc3ccccc3c2)cc(B(O)O)c1)C1CCCCC1
IC50 [1]: 5010 nM | Selectivity ratio [2]: 0.4 | IC50 [3]: 1580 nM | Selectivity ratio [4]: 0.3

CNC(=O)[C@@H](NC(=O)c1cc(NC(=O)c2ccc3ccncc3n2)cc(B(O)O)c1)C1CCCCC1
IC50 [1]: 316 nM | Selectivity ratio [2]: 0.7 | IC50 [3]: 158 nM | Selectivity ratio [4]: 0.5

COc1ccc2c(OC)cc(C(=O)Nc3cc(B(O)O)cc(C(=O)NCC(C)OC)c3)nc2c1 (stereo not given)
IC50 [1]: 2000 nM | Selectivity ratio [2]: 25 | IC50 [3]: 25100 nM | Selectivity ratio [4]: 14

CNC(=O)[C@@H](NC(=O)c1cc(NC(=O)c2ccc3ccc(OC)cc3c2)cc(B(O)O)c1)C1CCCCC1
IC50 [1]: 10000 nM | Selectivity ratio [2]: 1.9 | IC50 [3]: 12600 nM | Selectivity ratio [4]: 1

COc1ccc2c(OC)cc(C(=O)Nc3cc(B(O)O)cc(C(N)=O)c3)nc2c1
IC50 [1]: 2000 nM | Selectivity ratio [2]: 45 | IC50 [3]: > 100000 nM | Selectivity ratio [4]: > 51

COc1ccc2c(OC)cc(C(=O)Nc3cc(B(O)O)cc(C(=O)N[C@H]4CCCOC4)c3)nc2c1
IC50 [3]: 31600 nM

COc1ccc2c(OC)cc(C(=O)Nc3cc(B(O)O)cc(C(=O)N4Cc5ccncc5C4)c3)nc2c1
IC50 [1]: 316 nM | Selectivity ratio [2]: 97 | IC50 [3]: 12600 nM | Selectivity ratio [4]: 43

CCNC(=O)N1CCCCC(NC(=O)c2cc(O)cc(NC(=O)c3cc(C)cc(C)c3OC)c2)C1 (stereo not given)
IC50 [1]: 39800 nM | Selectivity ratio [2]: 1 | IC50 [3]: 31600 nM | Selectivity ratio [4]: 0.8

COc1ccc2c(OC)cc(C(=O)Nc3cc(B(O)O)cc(C(=O)NC(C)C)c3)nc2c1
IC50 [1]: 1000 nM | Selectivity ratio [2]: 42 | IC50 [3]: 15800 nM | Selectivity ratio [4]: 15

COc1ccc2c(OC)cc(C(=O)Nc3cc(B(O)O)cc(C(=O)N[C@@H]4CCCOC4)c3)nc2c1
IC50 [3]: 63100 nM

CNC(=O)[C@H](NC(=O)c1cc(NC(=O)c2cc(OC)ccn2)cc(B(O)O)c1)C1CCCCC1
IC50 [1]: 50100 nM | Selectivity ratio [2]: 1.6 | IC50 [3]: 50100 nM | Selectivity ratio [4]: 1

CNC(=O)[C@@H](C)NC(=O)c1cc(NC(=O)c2cc(OC)c3ccc(OC)cc3n2)cc(B(O)O)c1
IC50 [1]: 1000 nM | Selectivity ratio [2]: 26 | IC50 [3]: 25100 nM | Selectivity ratio [4]: 24

CNC(=O)[C@H](NC(=O)c1cc(NC(=O)c2cc(C)cc(C)c2OC)cc(B(O)O)c1)C1CCCCC1
IC50 [1]: 794 nM | Selectivity ratio [2]: 6.6 | IC50 [3]: 2000 nM | Selectivity ratio [4]: 2.6

CNC(=O)[C@@H](NC(=O)c1cc(NC(=O)c2cc3c(c(OC)c2)OCC(=O)N3)cc(B(O)O)c1)C1CCCCC1
IC50 [1]: 631 nM | IC50 [3]: 251 nM | Selectivity ratio [4]: 0.4

COc1ccc2c(OC)cc(C(=O)Nc3cc(B(O)O)cc(C(=O)N(C)Cc4ccccc4)c3)nc2c1
IC50 [1]: 631 nM | Selectivity ratio [2]: 62 | IC50 [3]: 15800 nM | Selectivity ratio [4]: 21

COc1ccc2c(OC)cc(C(=O)Nc3cc(B(O)O)cc(C(=O)NCC(C)C)c3)nc2c1
IC50 [1]: 1580 nM | Selectivity ratio [2]: 56 | IC50 [3]: 25100 nM | Selectivity ratio [4]: 14

CNC(=O)[C@@H](NC(=O)c1cc(NC(=O)c2ccc3cc(OC)ccc3n2)cc(B(O)O)c1)C1CCCCC1
IC50 [1]: 1000 nM | Selectivity ratio [2]: 1 | IC50 [3]: 1260 nM | Selectivity ratio [4]: 1.2
